Results on 33 molecules are retold here after ChEMBL document CHEMBL1143677, “Discovery of 4-aryl-4H-chromenes as a new series of apoptosis inducers using a cell- and caspase-based high-throughput screening assay. 3. Structure-activity relationships of fused rings at the 7,8-positions” (J Med Chem, 2007).

The test system of one assay is NCI-H1299. Description: Apoptosis inducing activity in human H1299 cells by caspase activation assay. It is filed as functional, cell-based. Put shortly: (§1)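 Cell-based caspase activation (apoptosis induction) HTS assay run in T47D breast and H1299 non-small-cell lung cancer cells; EC50 reported as mean ± SEM of three or more experiments.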
The subject of assay [1] is T47D. The assay is described as follows: Apoptosis inducing activity in human T47D cells by caspase activation assay. Type of assay: functional, cell-based. The method in brief: as §1
The target of the next assay is Tubulin. Description: Inhibition of tubulin polymerization. It is filed as protein-complex assay, Homo sapiens.
Assay [2] concerns T47D. Description: Growth inhibition of human T47D cells after 48 hrs. Type of assay: functional. The method in brief:
(§2)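 Cells were exposed continuously to compound for 48 h at 37 °C in 96-well format. CellTiter-Glo reagent was added with agitation, then 10-15 min at room temperature before luminescence read-out.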

A short description of assay [3]: Growth inhibition of human H1299 cells after 48 hrs. It is filed as functional. The conditions noted are these: NCI-H1299, 48 h. The method in brief:
as §2

As to `COc1cc(OC)cc(C2C(C#N)=C(N)Oc3c2ccc2cc[nH]c32)c1` (stereo not given), the figures for the 50% effective concentration (EC50) with NCI-H1299 and in the assay with T47D [1] were 59 nM and 31 nM, respectively.
In the same order, the values of `COc1cccc(C2C(C#N)=C(N)Oc3c2ccc2cc[nH]c32)c1` (stereo not given) are 140 nM and 88 nM.
`COc1cc(C2C(C#N)=C(N)Oc3c2ccc2ccccc32)cc(OC)c1OC` (stereo not given): the EC50 in the assay with NCI-H1299 was 67 nM; in the assay on T47D [1], 27 nM.
As to `COc1cc(C2C(C#N)=C(N)Oc3c2ccc2ncccc32)cc(OC)c1OC` (stereo not given), the figures for the EC50 with NCI-H1299 and with T47D [1] were 22 nM and 160 nM, respectively.
The molecule `COc1cc(C2C(C#N)=C(N)Oc3c2ccc2cc[nH]c32)cc(Br)c1OC` (stereo not given) returned an IC50 against Tubulin of 900 nM. Also, a half-maximal effect in the assay with NCI-H1299 (EC50) was put at 53 nM. Besides, the GI50 is 9 nM in the assay on T47D [2] and 6 nM in assay [3].
`COc1cc(OC)cc(C2C(C#N)=C(N)Oc3c2ccc2[nH]ccc32)c1` (stereo not given): the values for the EC50 with NCI-H1299 and in the assay with T47D [1] were 120 nM and 30 nM, respectively.
Molecule `N#CC1=C(N)Oc2c(ccc3[nH]ccc23)C1c1ccccc1` (stereo not given) had an EC50 in the assay with NCI-H1299 of 430 nM.
For the molecule `COc1cc(C2C(C#N)=C(N)Oc3c2ccc2ccccc32)cc(Br)c1OC` (stereo not given), the EC50 in the assay with NCI-H1299 came out at 93 nM; in the assay with T47D [1] it was 73 nM.
Take `COc1cc(C2C(C#N)=C(N)Oc3c2ccc2cnccc32)cc(Br)c1OC` (stereo not given): the EC50 with NCI-H1299 came to 150 nM; in the assay on T47D [1], 61 nM. The concentration for 50% growth inhibition (GI50) in the assay on T47D [2] was determined as 57 nM; in assay [3], 71 nM.
Regarding `N#CC1=C(N)Oc2c(ccc3[nH]ccc23)C1c1cccnc1` (stereo not given), the EC50 in the assay on NCI-H1299 worked out at 190 nM; in the assay with T47D [1], 110 nM.
In the same order, the values of `COc1cncc(C2C(C#N)=C(N)Oc3c2ccc2[nH]ccc32)c1` (stereo not given) are 30 nM and 16 nM.
On to `COc1cc(C2C(C#N)=C(N)Oc3c2ccc2cc[nH]c32)cc(OC)c1OC` (stereo not given), for which the EC50 was 180 nM in the assay with NCI-H1299 and 72 nM in the assay on T47D [1].
In the same order, the values of `COc1cc(C2C(C#N)=C(N)Oc3c2ccc2c3CCCC2)cc(Br)c1OC` (stereo not given) are 520 nM and 190 nM.
With `COc1cc(C2C(C#N)=C(N)Oc3c2ccc2nc(C)c(C)nc32)cc(Br)c1OC` (stereo not given), the EC50 with NCI-H1299 is 2720 nM; in the assay on T47D [1], 2120 nM.
Take `COc1cc(C2C(C#N)=C(N)Oc3c2ccc2[nH]ccc32)cc(Br)c1OC` (stereo not given): the midpoint of inhibition on Tubulin, the IC50, lay at 400 nM. Further, the response in the assay on NCI-H1299 was half-maximal at 13 nM (EC50). The results for the GI50 (in the assay on T47D [2]; in assay [3]) were 8 nM and 19 nM, respectively.
For the molecule `COc1cc(C2C(C#N)=C(N)Oc3c2ccc2cnccc32)cc(OC)c1OC` (stereo not given), the EC50 in the assay on NCI-H1299 worked out at 440 nM; with T47D [1] it was 120 nM.
The matching figures for `COc1cc(C2C(C#N)=C(N)Oc3c2ccc2cnccc32)cc(I)c1OC` (stereo not given): 130 nM and 64 nM.
The matching figures for `Cc1cncc(C2C(C#N)=C(N)Oc3c2ccc2cnccc32)c1` (stereo not given): 290 nM and 230 nM.
In the case of `Cc1cncc(C2C(C#N)=C(N)Oc3c2ccc2[nH]ccc32)c1` (stereo not given), the EC50 was found to be 65 nM in the assay with NCI-H1299 and 13 nM with T47D [1]. The GI50 in the assay with T47D [2] turned out to be 73 nM; in assay [3], 100 nM.
On to `COc1cc(C2C(C#N)=C(N)Oc3c2ccc(N)c3N)cc(Br)c1OC` (stereo not given), for which the GI50 in the assay on T47D [2] was determined as 150 nM; in assay [3] it was 31 nM.
For the molecule `COc1cc(C2C(C#N)=C(N)Oc3c2ccc2ncccc32)cc(Br)c1OC` (stereo not given), the 50% effective concentration (EC50) in the assay with NCI-H1299 was found to be 140 nM; with T47D [1], 65 nM.
Turning to `N#CC1=C(N)Oc2c(ccc3[nH]ccc23)C1c1cccc(C#N)c1` (stereo not given), the EC50 in the assay on NCI-H1299 and in the assay on T47D [1] was 43 nM in each case.
Consider `COc1cc(C2C(C#N)=C(N)Oc3c2ccc2[nH]ccc32)cc(OC)c1OC` (stereo not given), for which the results for the EC50 in the assay with NCI-H1299 and in the assay on T47D [1] were 77 nM and 30 nM, respectively.
Take `COc1cc(C2C(C#N)=C(N)Oc3c2ccc2[nH]ccc32)cc(Br)c1O` (stereo not given): the values for the EC50 in the assay with NCI-H1299 and in the assay on T47D [1] were 25 nM and 13 nM, respectively. In addition, the GI50 with T47D [2] was found to be 57 nM; in assay [3], 71 nM.
`N#CC1=C(N)Oc2c(ccc3cc[nH]c23)C1c1cccc(C#N)c1` (stereo not given): the EC50 is 130 nM in the assay with NCI-H1299 and 120 nM with T47D [1].
For `COc1cc(C2C(C#N)=C(N)Oc3c2ccc2cc[nH]c32)cc(Br)c1O` (stereo not given), the EC50 stood at 80 nM with NCI-H1299 and 35 nM with T47D [1]. Also, the GI50 (in the assay with T47D [2]; in assay [3]) was 70 nM each time.
`COc1cccc(C2C(C#N)=C(N)Oc3c2ccc2[nH]ccc32)c1` (stereo not given): the EC50 with NCI-H1299 stood at 66 nM; in the assay with T47D [1] it was 52 nM.
Turning to `N#CC1=C(N)Oc2c(ccc3[nH]ccc23)C1c1cccc([N+](=O)[O-])c1` (stereo not given), the EC50 with NCI-H1299 came to 96 nM; in the assay on T47D [1], 68 nM.
The matching figures for `N#CC1=C(N)Oc2c(ccc3cnccc23)C1c1cncc(Br)c1` (stereo not given): 150 nM and 120 nM.
As to `COc1cc(C2C(C#N)=C(N)Oc3c2ccc2ccccc32)cc(I)c1OC` (stereo not given), the EC50 with NCI-H1299 was determined as 128 nM; with T47D [1] it was 64 nM.
With `COc1cc(C2C(C#N)=C(N)Oc3c2ccc2nccnc32)cc(Br)c1OC` (stereo not given), the EC50 in the assay with NCI-H1299 was found to be 860 nM; with T47D [1], 460 nM. The GI50 with T47D [2] stood at 450 nM; in assay [3], 550 nM.
As to `COc1cc(C2C(C#N)=C(N)Oc3c2ccc2cccnc32)cc(Br)c1OC` (stereo not given), the EC50 in the assay on NCI-H1299 was 94 nM; with T47D [1], 29 nM.
In the assay on NCI-H1299, `COc1cc(C2C(C#N)=C(N)Oc3c2ccc2[nH]c(C)cc32)cc(Br)c1OC` (stereo not given) displayed an EC50 of 57 nM. Also, the GI50 in the assay with T47D [2] worked out at 89 nM; in assay [3], 140 nM.

The term EC50 denotes the concentration at which the effect is half-maximal. Low readings indicate greater potency, high ones weaker potency. The term IC50 denotes the concentration needed to halve the response being measured. A high value points to weaker potency in that assay. As usually defined, the GI50 is the concentration at which growth is held to half of that of the control.
